Test [1] addresses T1, Histone acetyltransferase KAT2B (Homo sapiens, UniProt Q92831). In words: Inhibition of histone acetylase activity of human recombinant PCAF expressed in Escherichia coli using biotinylated oligopeptide sequences from histone H3 (1-21) substrate by In-vitro time-resolved fluorescence immunosorbent acetyltransferase assay. The procedure, abridged:
(§1)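 His-tagged human PCAF from E. coli (IPTG induction at 18 °C overnight), purified on Ni-NTA and stored at pH 6.0. Enzyme was preincubated with inhibitor in DMSO for 10 min at 30 °C in HAT buffer pH 7.5 (0.1% BSA, 0.8% Triton X-100, 100 mM HEPES). Reaction on 20 pmol/well biotinylated H3 1–21 bound to a streptavidin plate, with 100 µM acetyl-CoA final, 1 h at 30 °C. Detection with anti-acetylhistone H3 antibody, then Eu-labelled secondary antibody; time-resolved fluorescence at 340/615 nm. IC50 from RFU plotted against log concentration.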
Target sequence in this assay (Q92831 whole entry): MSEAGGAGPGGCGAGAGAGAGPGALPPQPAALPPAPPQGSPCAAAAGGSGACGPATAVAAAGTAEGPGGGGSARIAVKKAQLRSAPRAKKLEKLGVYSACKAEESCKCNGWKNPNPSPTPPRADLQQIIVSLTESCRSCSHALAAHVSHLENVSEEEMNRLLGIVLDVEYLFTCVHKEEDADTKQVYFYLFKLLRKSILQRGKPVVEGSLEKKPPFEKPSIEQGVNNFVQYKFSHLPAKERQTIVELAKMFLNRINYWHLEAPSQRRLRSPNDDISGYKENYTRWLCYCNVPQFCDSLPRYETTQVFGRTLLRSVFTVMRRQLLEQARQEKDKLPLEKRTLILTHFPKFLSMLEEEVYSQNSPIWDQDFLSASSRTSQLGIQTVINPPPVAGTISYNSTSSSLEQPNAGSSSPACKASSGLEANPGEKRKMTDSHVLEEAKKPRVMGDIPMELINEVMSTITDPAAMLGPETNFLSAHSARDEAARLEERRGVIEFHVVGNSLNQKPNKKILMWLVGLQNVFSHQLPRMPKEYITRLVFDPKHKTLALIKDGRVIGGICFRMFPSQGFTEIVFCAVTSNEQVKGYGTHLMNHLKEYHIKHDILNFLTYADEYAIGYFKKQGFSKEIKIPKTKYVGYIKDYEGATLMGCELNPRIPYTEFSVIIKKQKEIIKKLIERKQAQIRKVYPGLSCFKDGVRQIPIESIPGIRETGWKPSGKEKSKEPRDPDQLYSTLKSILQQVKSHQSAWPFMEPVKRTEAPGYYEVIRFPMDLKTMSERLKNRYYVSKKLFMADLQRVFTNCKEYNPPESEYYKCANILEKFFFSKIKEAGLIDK

Test [2] concerns HCT-116. In words: Growth inhibition of human HCT116 cells at 25 uM by CellTiter-96 Aqueous Non-radioactive cell proliferation assay. It counts as functional. As to conditions: read-out: GI. The procedure, abridged: (§2)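 HCT116 cells were grown in high-glucose DMEM with 10% FBS, 2 mM L-glutamine, 1% non-essential amino acids and penicillin-streptomycin, and seeded at 4000/well. After 24 h, compound or DMSO vehicle was added; triplicates per concentration.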

For test [3], the system named is MCF7. The test can be described thus: Growth inhibition of human MCF7 cells by CellTiter-96 Aqueous Non-radioactive cell proliferation assay. The test is classed as functional. The procedure, abridged: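 MCF-7 cells were grown in RPMI-1640 with 10% FBS, 2 mM L-glutamine and penicillin-streptomycin, and seeded at 5000/well. Compounds or DMSO were added after 24 h; three replicates per concentration.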

Test [4] has as its system SK-N-SH. The test can be described thus: Growth inhibition of human SK-N-SH cells by CellTiter-96 Aqueous Non-radioactive cell proliferation assay. The test is classed as functional. An outline of the steps:
(§3)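 SK-N-SH neuroblastoma cells were grown in low-glucose DMEM with 10% FBS, 2 mM L-glutamine and 1% penicillin-streptomycin, and seeded at 5000/well. Compound or DMSO vehicle was added after 24 h, in triplicate.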

Test [5] has as its target T1, Histone acetyltransferase KAT2B. In words: Inhibition of histone acetylase activity of human recombinant PCAF expressed in Escherichia coli using biotinylated oligopeptide sequences from histone H4 (2-24) substrate by In-vitro time-resolved fluorescence immunosorbent acetyltransferase assay. The procedure, abridged: (§4)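 E. coli-expressed His-tagged human PCAF, Ni-NTA purified. Preincubated 10 min at 30 °C with inhibitor (DMSO solution) in HEPES 100 mM pH 7.5 with 0.1% BSA and 0.8% Triton X-100. Substrate was 20 pmol/well biotinylated H4 2–24 on streptavidin wells; 100 µM acetyl-CoA final; incubation steps 1 h at 30 °C. Acetylation read with anti-acetyl-lysine primary antibody and Eu-labelled anti-rabbit secondary, by time-resolved fluorescence at 340/615 nm; IC50 from RFU versus log concentration.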
Target sequence in this assay (Q92831 whole entry): as above

The target is the same in test [6]. The test can be described thus: Inhibition of histone acetylase activity of human recombinant PCAF expressed in Escherichia coli at 300 uM using biotinylated oligopeptide sequences from histone H3 (1-21) substrate by In-vitro time-resolved fluorescence immunosorbent acetyltransferase assay. The procedure, abridged:
as §1
Target sequence in this assay (Q92831 whole entry, looked up): as the sequence (Q92831 whole entry) above

For test [7] the target is unchanged. The test can be described thus: Inhibition of histone acetylase activity of human recombinant PCAF expressed in Escherichia coli at 200 uM using biotinylated oligopeptide sequences from histone H4 (2-24) substrate by In-vitro time-resolved fluorescence immunosorbent acetyltransferase assay. The procedure, abridged:
as §4
Target sequence in this assay (Q92831 whole entry, looked up): as the sequence (Q92831 whole entry) above

Test [8] has the same target. The test can be described thus: Inhibition of histone acetylase activity of human recombinant PCAF expressed in Escherichia coli at 50 uM using biotinylated oligopeptide sequences from histone H4 (2-24) substrate by In-vitro time-resolved fluorescence immunosorbent acetyltransferase assay. The procedure, abridged: as §4
Target sequence in this assay (Q92831 whole entry, looked up): as the sequence (Q92831 whole entry) above
In test [9] the test system is SK-N-SH. The test can be described thus: Growth inhibition of human SK-N-SH cells at 10 uM by CellTiter-96 Aqueous Non-radioactive cell proliferation assay. It counts as functional. Conditions: read-out: GI. An outline of the steps:
as §3

Test [10] deals with T1, Histone acetyltransferase KAT2B. In words: Inhibition of histone acetylase activity of human recombinant PCAF expressed in Escherichia coli at 50 uM using biotinylated oligopeptide sequences from histone H3 (1-21) substrate by In-vitro time-resolved fluorescence immunosorbent acetyltransferase assay. An outline of the steps: as §1
Target sequence in this assay (Q92831 whole entry, looked up): as the sequence (Q92831 whole entry) above
Test [11] relates to SK-N-SH. The test can be described thus: Growth inhibition of human SK-N-SH cells at 100 uM by CellTiter-96 Aqueous Non-radioactive cell proliferation assay. The test is classed as functional. As to conditions: read-out: GI. An outline of the steps:
as §3

Test [12] has as its system HCT-116. The test can be described thus: Growth inhibition of human HCT116 cells at 100 uM by CellTiter-96 Aqueous Non-radioactive cell proliferation assay. It counts as functional. As to conditions: read-out: GI. The procedure, abridged: as §2
Test [13] deals with SK-N-SH. The test can be described thus: Growth inhibition of human SK-N-SH cells at 25 uM by CellTiter-96 Aqueous Non-radioactive cell proliferation assay. The test is classed as functional. As to conditions: read-out: GI. An outline of the steps: as §3

As usually defined, the IC50 is the midpoint of a concentration-inhibition curve. Broadly, the GI50 is the concentration that inhibits growth by half. In general, inhibition refers to the change of the read-out against control, counted positive when it falls.

Regarding `O=c1c2cccnc2sn1Cc1ccc(C(F)(F)F)cc1`, the IC50 in test [1] stood at 130 µM; in test [5], 25.5 µM. Also, the inhibition of growth at 25 µM in test [2] was 38%. Further, the GI50 came to 30.2 µM in [3] and 0.48 µM in test [4].

Turning to `Cc1cnc2sn(-c3ccc([N+](=O)[O-])cc3)c(=O)c2c1`, the figures for the half-maximal inhibitory concentration (IC50) in test [1] and in [5] were 15.3 µM and 2.72 µM, respectively.

On to `O=c1c2cccnc2sn1Cc1ccc(F)c(F)c1`, for which the IC50 in [1] was 101 µM.

With `COc1ccc(-n2sc3ncccc3c2=O)cc1`, in [1], the IC50 amounted to 5.71 µM. Also, in [2], the inhibition of growth at 25 µM is 29%. Besides, the concentration for 50% growth inhibition (GI50) in test [4] stood at 19.2 µM.

As to `Cc1cnc2sn(-c3ccc(Br)cc3)c(=O)c2c1`, the IC50 in test [1] stood at 2.99 µM. For the same compound, the inhibition of growth at 25 µM in test [2] is < 5%. Besides, the GI50 in [4] came to 21.3 µM.

With `O=c1c2cc([N+](=O)[O-])cnc2sn1-c1ccc([N+](=O)[O-])cc1`, the results for the IC50 in [1] and in test [5] were 11.8 µM and 15.8 µM, respectively.

As for `C=C(C)C(C(=O)OC)n1scc(NCc2ccccc2)c1=O` (configuration not stated), the inhibition was 48% in [6] and 20% in [7].

For `CCCCc1ccc(-n2sc3ncccc3c2=O)cc1`, the IC50 in test [1] came to 15.9 µM. The inhibition of growth at 25 µM in [2] is 21%. The GI50 in test [4] amounted to 8.93 µM.

Regarding `O=c1c2cccnc2sn1-c1ccc(Cl)cc1`, in test [1], the half-maximal inhibitory concentration (IC50) was 3.53 µM. Besides, the inhibition of growth at 25 µM in [2] worked out at 23%. Further, in test [4], the GI50 was found to be 16.1 µM. The inhibition in [8] is 87%.

As to `COc1cccc(Cn2sc3ncccc3c2=O)c1`, the half-maximal inhibitory concentration (IC50) in test [1] was 22.2 µM. In [2], the inhibition of growth at 25 µM is 42%. Also, the inhibition of growth at 10 µM in test [9] came to 26%.

On to `O=c1c2cccnc2[s+]([O-])n1Cc1ccc(Cl)c(Cl)c1` (configuration not stated), for which, in test [10], the inhibition was determined as 11%.

As to `Cc1ccc(Cn2sc3ncccc3c2=O)cc1`, the half-inhibitory concentration (IC50) in test [1] is 27.9 µM. For the same compound, in [2], the inhibition of growth at 25 µM was determined as 79%. Besides, the inhibition of growth at 10 µM in test [9] came to 31%.

Regarding `COc1cccc(-n2sc3ncccc3c2=O)c1`, the IC50 in [1] came out at 5.03 µM.

With `O=c1c2cccnc2sn1-c1ccccc1`, in test [1], the half-maximal inhibitory concentration (IC50) is 7.85 µM. For the same compound, the inhibition in [8] was determined as 88%.

For `O=c1ccsn1-c1ccc(Cl)c([N+](=O)[O-])c1`, the IC50 in [1] came out at 4.8 µM. Further, the GI50 in test [4] was found to be 23.2 µM.

On to `Cc1ccc(-n2sc3cc(F)ccc3c2=O)cc1`, for which the results for the inhibition of growth at 100 µM in test [11] and in [12] were 35% and 49%, respectively. Besides, the concentration for half-maximal inhibition (IC50) in test [1] was found to be 3.69 µM.

For `Oc1nsc2ncccc12`, the inhibition in test [10] is 17%.

Regarding `Cc1cnc2sn(-c3ccc(Oc4ccccc4)cc3)c(=O)c2c1`, the IC50 in [1] amounted to 12.9 µM. The inhibition of growth at 25 µM in [2] was 29%; in test [13], 32%.

For `O=c1c2ccccc2sn1-c1nc2ccccc2s1`, in [10], the inhibition turned out to be 46%.

Take `O=c1c2ccc([N+](=O)[O-])cc2sn1Cc1ccccc1`: the concentration for half-maximal inhibition (IC50) is 7.66 µM in test [1] and 51.3 µM in test [5].
